How the values were obtained:
[1] = system: tumor immunogenic cell death (ICD); conditions: cited from earlier work
[2] = system: triple negative breast cancer; conditions: cited from earlier work
[3] = doxorubicin; cited from earlier work
[4] = Body weight of CT26 tumor-bearing mice; format: in vivo, mouse; conditions: doxorubicin 5 mg/kg i.v. days 6, 9, 12, alone or in the combination group
Procedure, shortened: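 Eight-week-old male and female Balb/c mice received 1×10⁶ CT26 cells s.c. in the right flank. At 50–100 mm³, tumours were randomised into groups of 10 (half female). Doxorubicin 5 mg/kg i.v. was given on days 6, 9 and 12 post-implant, alone or combined with test peptide 5 mg/kg daily. Saline served as negative control. Body weight was recorded daily throughout treatment.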

COc1cccc2c1C(=O)c1c(O)c3c(c(O)c1C2=O)C[C@@](O)(C(=O)CO)C[C@@H]3O[C@H]1C[C@H](N)[C@H](O)[C@H](C)O1 [doxorubicin]
Induction of tumor immunogenic cell death [1]: induce tumor immunogenic cell death (ICD)
Effect on CD47 expression [2]: induced CD47 expression in triple negative breast cancer
Maximum tolerated dose [3]: 5 mg/kg
Systemic toxicity (weight loss) [4]: slight systemic toxicity

Source: article PMC11034909 (Advanced therapeutics, 2023)
